Screens as filed in PubChem BioAssay.
Hits are enriched below; roughly 5.1% of the tested compounds scored in any of these assays.
NF-kB neuron act – raises NF-kB expression in human neuronal cells. NF-kB reporter expression; stronger effect = higher value. fold change at 12.5 µM. hit rate 1.6% among 190,000; in the data active = fold change above about 3.3
STAT3 blocker – inhibitors of IL-6 induced STAT3 signaling; U3A cells, IL-6 STAT3-luciferase reporter, luminescence; host cell line lacks STAT1; inhibition, % at 5.5 µM; hit rate 0.89% among 190,000;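 active = inhibition above the mean inhibition across all screened compounds plus 3 SD, cut at about 44% in these data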
STAT1 activator – activators of IFN-gamma induced STAT1 signaling; AID 932; activation (% of control), % at 5.5 µM; hit rate 2.6% among 200,000; NIH 3T3 STAT1-luciferase reporter, luminescence; 100% = IFN-gamma alone, no compound;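 active = activation above the screen-wide mean activation plus 3 SD, cut at about 130% in these data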
STAT3 act – increases IL-6 driven STAT3 reporter signal; U3A cells, IL-6 STAT3-luciferase reporter, luminescence; 100% = signal with IL-6 EC80 alone; activation (% of control), % at 5.6 µM; hit rate 0.91% among 190,000;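 active = activation above the screen-wide mean of compound activation plus 3 SD, cut at about 130% in these data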
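Material: STAT3-luciferase reporter U3A cells. Controls: IL-6-treated wells, 100% activation. Read-out: % activation versus median of IL-6-stimulated wells. Probe or stimulus: IL-6 stimulus at 33 ng/mL final. Timing: compound 1 h, then IL-6 6 h at 37 °C. Signal: reporter luminescence signal.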
APP 5'UTR act – activates APP 5'UTR luciferase reporter | AID 1276 | SH-SY5Y APP 5'UTR luciferase reporter, luminescence; zero percent = DMSO vehicle wells | hit rate 1% among 190,000 | activation, % at 2 µM;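 active = activation above a set limit, based on mean plus 3 SD of controls, cut at about 140% in these data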
STAT1 blocker – STAT1 signaling inhibition | NIH 3T3 STAT1-luciferase reporter, IFN-gamma, luminescence | hit rate 0.35% among 200,000 | inhibition, % at 5.5 µM | AID 920;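 active = inhibition above a set limit, the mean inhibition across all tested compounds plus 3 SD, cut at about 34% in these data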
Of the large screens only hits and unclear results are named; the others gave an inactive call.

Cc1cc(NC(=O)NC(=O)c2ccc(F)cc2F)n[nH]1	STAT1 activator 148.7
CN(C)c1c([N+](=O)[O-])cc2[nH]c(=O)[nH]c2c1[N+](=O)[O-]	none
CC(C)(C)c1ccc(OCCCC(=O)Nc2ccc(S(N)(=O)=O)cc2)cc1	none
COc1ccc(/C=C/C(=O)Nc2ccccc2C(=O)O)cc1	STAT3 blocker 51, APP 5'UTR act 152, STAT1 blocker 39
O=C1CC(c2cccs2)Sc2nc3ccccc3n21 (stereo not drawn)	STAT1 activator 129.2
Cc1ccc(-c2csc(-c3ccncc3)n2)cc1	STAT1 activator 144.5
Cc1ccc(-c2nnc(-c3ccccc3)o2)cc1	NF-kB neuron act 7.87
CCc1nnc(NC(=O)C2CCN(S(=O)(=O)Cc3ccccc3)CC2)s1	none
Cc1cccc(NC(=O)CCC(=O)N/N=C/c2ccco2)c1	none
CCOC(=O)CSc1nc2cc(OCC)ccc2cc1C#N	APP 5'UTR act 168
CCc1ccc(/C=C/C(=O)C2C(=O)c3ccccc3C2=O)cc1	STAT3 blocker 51.6, STAT1 blocker 38.7
CC(=O)c1sc(NC(=O)c2ccco2)nc1-c1ccccc1	none
Brc1ccc2[nH]c3c(N4CCc5ccccc5C4)ncnc3c2c1	none
COc1ccc(-c2cc(=O)c3cc(O)ccc3o2)cc1	NF-kB neuron act 6.55, STAT1 activator 145.0 (no result: STAT3 blocker, STAT3 act)
Cc1cccc(-c2noc(Cc3ccc(Cl)cc3)n2)c1	none
Cc1ccc(-c2cn3c(n2)SCC3)cc1	NF-kB neuron act 4.1, STAT1 activator 141
CCCc1nnc(NC(=O)Cn2c(=O)oc3cc(Br)ccc32)s1	none
O=C(O)COn1c(-c2ccc(Cl)cc2)nc2ccc(Cl)cc21	none
CC1CCCN(c2nc3ccccc3nc2C(C#N)S(=O)(=O)c2cccs2)C1 (stereo not drawn)	none
CCOc1ccc(NC(=O)Nc2ccccc2C(N)=O)cc1	none
Cc1ccc2nc(-c3ccc(NC(=O)COC(=O)c4ccc(Br)o4)cc3)sc2c1	NF-kB neuron act 5.35, STAT3 blocker 43.4, STAT1 activator 141.7, APP 5'UTR act 135.6
Cn1c(=N)n(CC(=O)c2cccs2)c2ccccc21	NF-kB neuron act 3.89, STAT1 activator 133.6, STAT3 act 137.0, APP 5'UTR act 159.9
CCCNC(=O)Cc1ccsc1	none
CCc1ccccc1NC(=S)N(CCCN1CCN(C)CC1)Cc1cccs1	none
COc1ccc(C(=O)N2CC(=O)N(CCc3ccccc3)C(=O)C2)cc1OC	STAT3 act 143.7
COc1ccc2c(c1)-c1nc(NC(=O)c3ccco3)sc1CC2	none
O=C(NC(=S)N1CCCc2ccccc21)c1ccco1	STAT3 act 135.3
O=C(N/N=C/C(Cl)=C/c1ccccc1)c1ccccn1	NF-kB neuron act 4.3
N/C(=N\OC(=O)c1ccc(Br)cc1)c1ccccc1	NF-kB neuron act 9.74, STAT1 activator 150.1
CC1CCN(c2oc(-c3ccccc3Cl)nc2C#N)CC1	NF-kB neuron act 3.7
Cc1ccc(C2=NN3C(C2)c2ccccc2OC32C(=O)Nc3ccccc32)cc1 (stereo not drawn)	NF-kB neuron act 8.7, APP 5'UTR act 204
Cc1ccc(C(=O)C2=C(O)C(=O)N(Cc3ccccc3)C2c2cccnc2)o1 (stereo not drawn)	STAT1 blocker 36.6
N#Cc1cc2c(nc1SCC(=O)Nc1nccs1)CCCCC2	APP 5'UTR act 195
C/C(N)=C(/C#N)C(=O)CSc1nc2ccc(C)cc2[nH]1	NF-kB neuron act 4.3, STAT1 activator 150, APP 5'UTR act 141
CCOc1ccc(NC(=O)c2nsc(Cl)c2Cl)cc1	NF-kB neuron act 6.4, STAT1 activator 150, APP 5'UTR act 234
O=c1[nH]c(/C=C2\C=Nc3ccccc32)c(O)n1Cc1ccccc1F	NF-kB neuron act 6.94
CC(=O)Nc1cccc(-c2csc(NCc3ccco3)n2)c1	none
CC1CCN(C(=O)CCc2nnc(-c3ccccc3)o2)CC1	STAT1 activator 135.4
Cn1nc(CC(=O)N2CCN(c3ccccc3)CC2)c2ccccc2c1=O	none
CCC1(CC)NC(=S)N(Nc2ccccc2)C1=O	none
Cc1cc(C(=O)Nc2nc(C)c(C(=O)N(C)C)s2)ccc1[N+](=O)[O-]	STAT1 activator 150
O=C(NNS(=O)(=O)c1ccc(Cl)cc1)c1ccc(S(=O)(=O)N2CCCCC2)cc1	none
Nc1nc2c(s1)CCc1c-2cnn1-c1ccccc1	NF-kB neuron act 3.42, STAT1 activator 155.3, APP 5'UTR act 138.0
c1ccc(Cc2nnc(-c3ccccc3)o2)cc1	STAT1 activator 130.2
COc1ccc2c(c1)CCC/C2=N/OC(=O)c1ccccc1OC	none
Cc1ccc2oc(-c3ccc(NC(=O)c4cccnc4)cc3)nc2c1	STAT1 activator 143.7, APP 5'UTR act 225.1
Cc1ccc(C)c(NC(=O)C(=O)NCCCN2CCOCC2)c1	none
O=C(Cn1c(S(=O)(=O)Cc2ccccc2)nc2ccccc21)N1CCCCC1	none
O=c1oc2cc(Br)ccc2n1CSC1=NCCS1	NF-kB neuron act 7.66
O=C(COC(=O)c1n[nH]c2ccccc12)Nc1cccc(S(=O)(=O)N2CCOCC2)c1	none
O=C(Nc1ccccc1C(=O)N1CCOCC1)c1noc2c1CCCC2	none
Cc1cccc(/C=C/c2nc3ccccc3c(=O)[nH]2)c1	NF-kB neuron act 6.3
Cc1cc(C)cc(OCCNC(=O)C(C)N2C(=O)c3ccccc3C2=O)c1 (stereo not drawn)	none
O=C(Nc1cccnc1)c1sc2cccc(F)c2c1Cl	STAT1 activator 133
Cc1ccc(OCC(=O)Nc2cccc(-c3nnc(-c4ccccc4)o3)c2)c(C)c1	STAT1 activator 132
CCn1cc([N+](=O)[O-])c(C(=O)Nc2cc(C)on2)n1	none
COc1ccc(NC(=O)/C(=C\c2ccncc2)NC(=O)c2ccccc2)cc1	none
Cn1nc(-c2ccc(Cl)cc2)c2cc(C(=O)N3CCN(c4ccccn4)CC3)sc21	none
COc1cc(/C=N/NC(=O)c2ccc(-c3ccccc3)cc2)cc(OC)c1OC	STAT3 act 134
COc1cc(-c2nnc(COC(=O)CSc3cc(C)c4ccccc4n3)o2)cc(OC)c1OC	none
Cc1[nH]n(-c2ccccc2)c(=O)c1C1(C(F)(F)F)C(=O)N(c2ccccc2)C2=C1C(=O)CC(C)(C)C2 (stereo not drawn)	none
O=C(O)c1ccc(/C=N/Nc2ccc(F)cc2F)cc1	NF-kB neuron act 12, APP 5'UTR act 170
CCn1c(SCc2nc3ccccc3[nH]2)nnc1-c1ccc(OC)cc1	none
CSc1nc(Sc2cccc(Cl)c2)c2ccccc2n1	none
Cc1c(C#N)c(NC(=O)CCl)n(Cc2ccc(F)cc2)c1C	STAT1 blocker 34.3
O=C(Nc1ccc(Cl)cc1)OCc1cn(-c2ccc(Cl)cc2)nn1	none (no result: APP 5'UTR act)
Cc1nc(NC(=O)c2ccc([N+](=O)[O-])cc2Cl)sc1C(=O)N(C)C	none
Cc1ccc(-c2cc3ncc(C#N)c(N)n3n2)cc1	STAT1 activator 130.1
CCc1c(C(=O)Nc2ccc(OC)cc2)[nH]c(C)c1C(C)=O	none
COc1ccc(NC2SC(=O)N(CC(=O)O)C2=O)cc1 (stereo not drawn)	none
CC(C)(C)c1ccc(/C=C/C(=O)N2CCOCC2)cc1	STAT1 activator 132
Fc1cccc(-c2cc3nc4c(c(NCc5ccco5)n3n2)CCCC4)c1	NF-kB neuron act 4.6, STAT1 activator 143, APP 5'UTR act 166
CNS(=O)(=O)c1ccc2nc(NC(=O)/C=C/c3ccco3)sc2c1	STAT1 activator 131
Cc1sc2ncn3cnnc3c2c1C	none
Cc1ccc(S(=O)(=O)N(C)CC(=O)Nc2cccc3c2CCCC3)cc1	none
